A selection: hits, their analogues and other compounds. The true share with any hit is near 2.4%.
Neddyl block: inhibitors of human cullin neddylation. P61081+Q13564. TR-FRET cullin neddylation, biochemical. inhibition, % at 25 µM. 360,000 compounds, 0.58% hits. AID 651699; in the data active = inhibition above about 36%
HNF4A DNA FP: change in binding of human HNF4 alpha to DNA. P41235. HNF4a-FITC DNA binding, fluorescence polarization, 1 h. activity change, % at 10 µM. 360,000 compounds, 0.3% hits; in the data active = activity change above about 30%, passing the limit was not always enough
PREPL inh: inhibits the human prolyl oligopeptidase-like enzyme; Q4J6C6; recombinant PREPL, fluorescence polarization activity-based probe; inhibition, % at 5.96 µM; 320,000 compounds, 0.68% hits; AID 2751; in the data active = inhibition above about 43%;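 note: 0% = enzyme with DMSO and 100% = wells lacking enzyme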
CSN deneddyl inh: blocks human CSN-mediated cullin deneddylation | Q92905 | Purified CSN, SCF-Nedd8-OG deneddylation, fluorescence polarization | inhibition, % at 12.5 µM | 360,000 compounds, 0.38% hits | AID 651999;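 active = pattern-corrected inhibition above about 35%, with an unprinted fluorescence ratio check between 0.5 and 1.5, limit read from the data, passing the limit was not always enough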;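 note: 0% = enzyme with substrate and 100% = substrate without enzyme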
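Assay system: Purified human Csn5 enzyme expressed in HEK293T cells | Amount: Enzyme 0.24 nM | Measured by: Fluorescence polarization readout | Medium: Tris/NaCl/DTT buffer, pH 7.5 | Compound dosing: One concentration, 12.5 µM, 0.25% DMSO | Times: 90 min incubation of compound, enzyme and substrate at room temperature | Control set: no-enzyme wells high, enzyme-with-substrate wells low | Read-out: % inhibition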
Tb MetRS inh: Trypanosoma brucei MetRS inhibition. purified T. brucei MetRS, ATP depletion, Kinase-Glo luminescence. inhibition, % at 11.9 µM. 360,000 compounds, 0.4% hits. AID 624268;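 active = inhibition above a per-plate cutoff of the control wells' mean inhibition plus 3 SD, cut at about 5.5% in these data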;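 note: 0% = DMSO wells median and 100% = median of wells with control inhibitor compound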
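Test system – parasite MetRS enzyme · Reagent – substrates ATP, L-methionine and bulk Escherichia coli tRNA · Doses – 11.9 µM compound single dose, 0.9% DMSO · Times – 15 min enzyme-compound preincubation, 2 h reaction, 10 min detection, 25 °C · Signal – Kinase-Glo luminescence, ATP depletion format · Controls – DMSO-only wells as low control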
Rpn11 inh: Rpn11 (human) deubiquitinase inhibition; O00487; inhibition, % at 20 µM; 360,000 compounds, 0.59% hits; AID 588493; human 26S proteasome, Ub4-pepOG fluorescence polarization; 20S core pre-blocked with epoxomicin;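 active = inhibition at 20 µM, scaled to each plate's controls, above about 33%, limit read from the data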
Rpn11 confirm: Rpn11 inhibition confirmation, single concentration; shares compounds with Rpn11 inh; purified human 26S proteasome, Ub4-pepOG fluorescence polarization; proteasome pretreated with epoxomicin; inhibition, % at 20 µM; 1,900 compounds, 29% hits; AID 602318
MMP-2 inh: MMP-2 (human) inhibition counter-screen. shares compounds with Rpn11 inh. recombinant MMP-2, FRET peptide cleavage fluorescence. 1,900 compounds, 4% hits. AID 602330. inhibition, % at 20 µM;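 note: human MMP-2 activated beforehand with APMA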
Target sequence (P08253 whole entry, looked up): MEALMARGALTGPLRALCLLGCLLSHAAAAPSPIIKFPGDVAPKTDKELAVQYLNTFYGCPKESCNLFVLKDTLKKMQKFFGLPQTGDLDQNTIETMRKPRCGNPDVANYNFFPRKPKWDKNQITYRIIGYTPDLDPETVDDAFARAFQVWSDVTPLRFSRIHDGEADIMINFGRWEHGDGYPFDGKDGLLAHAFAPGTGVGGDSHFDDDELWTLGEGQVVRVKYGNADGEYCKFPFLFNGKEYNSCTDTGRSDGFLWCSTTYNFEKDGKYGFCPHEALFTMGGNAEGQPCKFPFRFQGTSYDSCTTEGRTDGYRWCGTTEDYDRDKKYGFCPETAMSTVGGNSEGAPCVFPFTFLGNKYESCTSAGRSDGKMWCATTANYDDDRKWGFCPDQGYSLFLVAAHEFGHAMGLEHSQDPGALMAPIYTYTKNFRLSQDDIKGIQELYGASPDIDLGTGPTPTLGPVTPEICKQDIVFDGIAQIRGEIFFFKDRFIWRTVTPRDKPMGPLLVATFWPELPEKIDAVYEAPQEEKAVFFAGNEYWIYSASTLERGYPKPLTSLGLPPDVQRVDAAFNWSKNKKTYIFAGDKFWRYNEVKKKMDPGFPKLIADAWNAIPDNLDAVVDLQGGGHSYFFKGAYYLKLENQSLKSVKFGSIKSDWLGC
Thrombin FP: thrombin (bovine) inhibition counter-screen; AID 602333; 1,900 compounds, 13% hits; inhibition, % at 20 µM; shares compounds with Rpn11 inh; bovine thrombin cleavage of Ub4-pepOG, fluorescence polarization;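 active = mean inhibition at least 40% at 20 µM, or signal 3 deviations below plate average, so some actives read negative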;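 note: plate controls were thrombin with DMSO for no effect and buffer wells lacking thrombin for full effect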
The depositor's hits bear a star; . = not tested or not shown. Cut-off read from the data, not from the text of the source, unless noted: active = inhibition above about 40%; inactive = the rest.

SMILES | Neddyl block | HNF4A DNA FP | PREPL inh | CSN deneddyl inh | Tb MetRS inh | Rpn11 inh | Rpn11 confirm | MMP-2 inh | Thrombin FP
CCOc1cccc2sc(NC(=O)c3ccc(Br)s3)nc12 | -2.5 | 2.1 | 7.0 | 6.8 | 0.0 | 54.3* | -1.1 | 7.7 | -4.2
NC(=S)NN=Cc1ccc(-c2ccc(S(=O)(=O)Nc3ncccn3)cc2)o1 | 27.6 | -32.3 | 21.7 | 29.7 | 0.7 | 24.4 | . | . | .
Cc1ccc(C(=O)Nc2nc(-c3ccccn3)cs2)o1 | 3.6 | -1.4 | 9.8 | 4.2 | -0.2 | 16.0 | . | . | .
CC1NC(=O)c2cc3ccccc3cc2-n2c1nc1cc(Cl)ccc1c2=O (stereo unspecified) | -27.1 | 2.3 | . | 0.9 | -1.8 | 2.3 | . | . | .
COc1ccc(C(=O)NCC(c2ccco2)N(C)C)cc1S(=O)(=O)NCc1ccc(Cl)cc1 (stereo unspecified) | 4.9 | 2.8 | 4.0 | -1.9 | -0.2 | 4.9 | . | . | .
CC(c1nc2ccccc2c(=O)[nH]1)N1CCCN(S(=O)(=O)c2ccc(F)cc2)CC1 (stereo unspecified) | -3.9 | 2.3 | 0.7 | -1.5 | -0.4 | 5.5 | . | . | .
CCOC1=C2CN(S(=O)(=O)c3ccc(C)cc3)[C@H](c3ccccc3)C[C@@H]2N(S(C)(=O)=O)[C@H](c2ccccc2)C1 | 15.3 | 13.6 | . | 5.2 | -0.3 | 47.8* | 28.3 | -11.0 | 19.3
CNc1oc(-c2ccc(C)cc2)nc1P(=O)(c1ccccc1)c1ccccc1 | 2.6 | -5.1 | 27.4 | 2.3 | -1.0 | -4.1 | . | . | .
COc1ccccc1-c1cc(C(=O)Nc2cc(C)nn2-c2ccccc2)no1 | 23.8 | 6.0 | 0.6 | 31.2 | -0.5 | 58.6* | 64.6* | -20.0 | 8.8
O=C(N/N=C/c1cccnc1)c1cccc(S(=O)(=O)Nc2cccc(Cl)c2)c1 | -3.6 | -6.2 | 14.9 | -0.1 | -1.0 | 1.7 | . | . | .
CCN(CC)c1ccc(C=C2C(=O)OC(c3ccccc3)OC2=O)cc1 (stereo unspecified) | -5.5 | 25.1 | -12.7 | 14.4 | 0.7 | 77.4* | 77.4* | 5.5 | 75.7*
OC(c1ccccc1)c1ncc(-c2ccccc2Cl)[nH]1 (stereo unspecified) | -7.4 | -2.3 | . | -6.4 | -0.2 | -1.9 | . | . | .
CCOC(=O)C(C#N)(Cc1ccc2ccccc2n1)Cc1ccc2ccccc2n1 | 6.5 | -6.1 | . | 1.0 | 0.3 | 1.4 | . | . | .
Cc1cc(SCC(=O)NN)c2cc(Br)ccc2n1 | -276.6 | 2.8 | 19.3 | 8.5 | 2.2 | 43.2* | 2.7 | -28.4 | -5.0
CC(C)N(Cc1ccccc1)C(=O)C1CCN(c2ncnc3c2nc2n3CCCCC2)CC1 | -11.3 | -1.0 | -1.6 | -2.3 | -0.4 | -1.5 | . | . | .
COC(=O)c1cc(OC)c(OC)cc1NCC(=O)Nc1ccc(OC)c(OC)c1 | 15.8 | -1.9 | 5.3 | -5.3 | 0.3 | -5.0 | . | . | .
COc1ccc(/C=C2\Oc3cc(OCC(=O)N4CCC[C@H]4C(=O)O)ccc3C2=O)c(OC)c1 | 2.5 | 23.9 | -4.5 | 13.5 | 0.3 | 58.6* | 142.1* | -1.0 | 87.4*
O=C(NC1CCCC1)C(c1ccccn1)N(Cc1ccccc1F)C(=O)c1csnn1 (stereo unspecified) | -1.5 | 3.6 | -3.2 | -5.6 | -0.5 | 56.5* | -21.9 | -21.0 | -26.6
O=C1C2C3C=CC(C3)C2C(=O)N1c1cccc(-c2nc3ccccc3o2)c1 (stereo unspecified) | -214.4 | 1.9 | 1.6 | 8.1 | -0.3 | 54.0* | 13.3 | -40.3 | -4.6
NC1=NC(=O)/C(=C/c2cn(CCC(=O)O)nc2-c2ccc(Cl)cc2)S1 | -24.9 | 3.9 | 9.6 | 4.6 | 1.0 | 43.0* | 46.4* | -2.8 | 32.5
O=C(/C=C/c1ccc(F)cc1)Nc1cc(S(=O)(=O)N2CCOCC2)ccc1N1CCOCC1 | -2.0 | 0.3 | . | 2.5 | -0.1 | 89.8* | 10.3 | 8.1 | 2.3
COc1ccc(NS(=O)(=O)c2ccc(OCC(=O)N3CCOCC3)cc2)cc1Cl | 8.8 | 4.2 | 1.3 | -3.7 | -0.3 | 2.5 | . | . | .
